Experimental data taken from PubChem BioAssay AID463111 (Johns Hopkins Ion Channel Center, 2010).
Out of some 310,000 compounds screened, about 2,800 (0.9%) were called active. The sample holds actives, similar compounds and a random draw of the others, so the mix is not that of the screen.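 Rule for the calls: active = B-score of the integrated calcium signal more than 4 SD below the library mean, with starting fluorescence not abnormally high; inactive = the rest.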

Assay: RGS4 potentiators or activators, primary screen, cell-based, HEK293 M3R inducible RGS4, calcium flux (AID 463111);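 for B-score: negative B-score means reduced calcium response which marks RGS4 activation or potentiation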
Conditions: HEK293 M3R/inducible RGS4, carbachol calcium flux Fluo4, at 10 µM; active compounds read low
Procedure, shortened: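 Also added: carbachol at ECmax as muscarinic agonist stimulus; Assay system: HEK293 cells with stable M3R and inducible RGS4; Timing: overnight RGS4 induction, 30 min dye load 37 °C, 20 min compound RT; Measured by: Fluo4-AM (2 µM) calcium-flux fluorescence, kinetic read.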

| Structure (SMILES) | B-score |
| --- | --- |
| Cc1onc(C(=O)NN)c1C(=O)N1CCN(C(c2ccccc2)c2ccccc2)CC1 | inactive |
| Cc1cccc(CC(=O)N2CCN=C2SCc2ccc([N+](=O)[O-])cc2)c1 | inactive |
| CN1CCN(CCCNC(=O)c2ccc(/C=C3\Oc4ccccc4N(Cc4ccc(Cl)cc4)C3=O)cc2)CC1 | -7.39 (active) |
| CS(=O)(=O)Nc1ccc(C2=NN(S(C)(=O)=O)C(c3cccs3)C2)cc1 (centres undefined) | inactive |
| O=C(NCc1ccncc1)C1CCN(C(=O)c2cccc(Cl)c2)CC1 | inactive |
| Cn1c(=O)c2c(SCC(=O)NCC3CCCO3)nc(CC(C)(C)C)nc2n(C)c1=O (centres undefined) | inactive |
| CC(C)(c1ccccc1)c1ccc(OCCN2CCCC2)cc1 | inactive |
| O=C(O)CC(SCC(=O)Nc1ccc(Br)cc1)C(=O)O (centres undefined) | inactive |
| COc1cccc(C2c3[nH]c4ccccc4c3CCN2Cc2cccc(C)n2)c1 (centres undefined) | inactive |
| Cc1cc(Cl)ccc1OCc1nc(-c2ccncc2)no1 | inactive |
| O=C(N/N=C/c1ccc(O)c(O)c1)C1c2ccccc2Oc2ccccc21 | inactive |
| Cc1nc(N2CCN(c3ccccn3)CC2)c2c(C)c(C(=O)Nc3ccc(F)cc3)sc2n1 | -9.74 (active) |
| N=c1c2c3c(sc2ncn1N)CCCCC3 | inactive |
| Cc1cc(C)n(Cc2cnc(N3CCOCC3)s2)n1 | inactive |
| Cc1ccc(-c2nn(-c3ccccc3)cc2/C=C2\SC(=S)N(CCCCCC(=O)O)C2=O)o1 | -7.93 (active) |
| CCCCN1C(=O)/C(=C/C=C2/C=Cc3ccccc3N2CC)SC1=S | inactive |
| CCOC(=O)c1c(NC(=O)C(C)Sc2c[nH]c3ccccc23)sc2c1CCC2 (centres undefined) | -7.36 (active) |
| Cn1nccc1NC(=O)CC(CC(=O)O)c1ccccc1 (centres undefined) | inactive |
| CCCCOc1ccc(C(C)(O)CCN2CCOCC2)cc1 (centres undefined) | inactive |
| COc1ccc(CN2CC[C@H]3C=CC[C@@H](C(=O)N4CCOCC4)[C@H]3C2=O)cc1OC | inactive |

| Structure (SMILES) | B-score |
| --- | --- |
| CC(C)C(=O)Nc1cccc(NC(=S)NC(=O)C(c2ccccc2)c2ccccc2)c1 | inactive |
| CC1Cc2ccccc2N1CC(=O)Nc1ccc2c(c1)OC(F)(F)O2 (centres undefined) | inactive |
| CCCOc1ccc(C(=O)CCC(=O)OC(C)C(=O)Nc2ccc(NC(C)=O)cc2)cc1 (centres undefined) | inactive |
| CC1=C(C)CC2C(=O)N(c3cccc4ccccc34)C(=O)C2C1 (centres undefined) | inactive |
| Cc1ccc(N2C(=O)CC(Nc3cccc4ccccc34)C2=O)cc1 (centres undefined) | -8.55 (active) |
| Cn1nnnc1SCC(=O)N1CCN(C(c2ccccc2)c2ccccc2)CC1 | inactive |
| O=C(CCC1CCN(C(=O)c2cccc(Cl)c2F)CC1)Nc1ccccc1 | inactive |
| COC(=O)c1cc2nc(-c3ccccc3)cc(C(F)(F)F)n2n1 | inactive |
| CNC(=O)COC(=O)c1cc(-c2ccc(OC)cc2)nc2ccccc12 | inactive |
| CN(C)c1ccc(/C=C2\NC(=S)N(Cc3ccccc3)C2=O)cc1 | -12 (active) |
| COc1ccc(-c2cc(C(=O)N(C)Cc3ccccc3)c3ccccc3n2)cc1 | -8.16 (active) |
| Cc1cccc(-c2nc(Nc3ccc(O)cc3)c3ccccc3n2)c1 | -8.56 (active) |
| CCC(NC(=O)c1ccccc1NC(=O)c1ccccc1)C(=O)NNC(=O)CSc1nc2ccccc2o1 (centres undefined) | inactive |
| COc1ccc(Nc2nc(-c3cccnc3)nc3ccccc23)cn1 | inactive |
| O=S(=O)(c1ccc(Br)cc1)N1CCC(c2nc3ccccc3[nH]2)CC1 | inactive |
| OC1CCCN(c2ncnc3c2nnn3Cc2c(F)cccc2Cl)C1 (centres undefined) | inactive |
| CSc1nc(-c2ccco2)nn1C(=O)c1ccccc1Cl | inactive |
| Cc1cc(C)c2nc3nc(C)cc(C)c3c(N)c2c1 | -7.22 (active) |
| Cc1cccc2c1-c1sc(C(=O)NCCCN3CCc4ccccc4C3)cc1CO2 | -7.27 (active) |
| Cc1ccc(S(=O)(=O)NCc2csc(C)n2)c(C)c1 | inactive |

| Structure (SMILES) | B-score |
| --- | --- |
| CN(C)CCOc1ccc(Cl)cc1C(C)(C)C | -7.65 (active) |
| CCCN1C2=C(C(=O)CCC2)C(c2ccc(O)c(Br)c2)C2=C1CCCC2=O | inactive |
| COC(=O)c1ccccc1Sc1c(/C=N/OCc2ccc(Cl)cc2)c(C(F)(F)F)nn1C | -7.48 (active) |
| CN(C)S(=O)(=O)c1cccc(-c2nn(-c3ccccc3)cc2/C=C2\SC(=S)N(CC(=O)O)C2=O)c1 | inactive |
| CC1=C(C(=O)N(C)C)C(c2ccccc2OC(F)F)NC(=O)N1 (centres undefined) | inactive |
| CC(C)=CCCC(C)CN1CCC(n2nccc2NC(=O)c2ccccc2)CC1 (centres undefined) | inactive |
| CCCCOc1ccc(CSC(=N)N)cc1[N+](=O)[O-] | -7.06 (active) |
| CCCCCCCCCCCCN1C(=O)CSC1c1cccnc1 (centres undefined) | -10 (active) |
| CN(C)CCOC1c2ccccc2-c2ccccc21 | inactive |
| O=C(CN1CCC(NC(=O)C2CC2)CC1)Nc1ccccc1[N+](=O)[O-] | inactive |
| CCS(=O)(=O)C1=NSC2=NC(=O)/C(=C\c3ccc(OS(=O)(=O)c4ccccc4)cc3)C(=N)N21 | inactive |
| COc1ccc(Cl)cc1NS(=O)(=O)c1cccc(C(=O)NCC2CCCO2)c1 (centres undefined) | inactive |
| CC(C)OC(=O)c1sc2nc3c(cc2c1N)C(=O)CCC3 | inactive |
| CCOC(=O)c1c(NC(=S)Nc2ccccc2)sc2c1CCN(C)C2 | inactive |
| COc1ccccc1-c1cc(C(=O)N2CCCCC2)no1 | inactive |
| O=C(NNC(=S)NCc1ccco1)C(c1ccccc1)c1ccccc1 | inactive |
| COc1ccc(N2CCN(C(=O)C3CCN(C(=O)c4ccccc4Cl)CC3)CC2)cc1 | inactive |
| Cc1cc(-c2nnc(SCC(=O)Nc3ccc(F)cc3)n2N)n[nH]1 | inactive |
| CCC(=O)c1ccc(N2CCN(C(=O)c3cc([N+](=O)[O-])ccc3F)CC2)c(F)c1 | inactive |
